From ChEMBL document CHEMBL1154383, “Novel biphenylcarboxylic acid peroxisome proliferator-activated receptor (PPAR) delta selective antagonists” (Bioorg Med Chem Lett, 2009)
Calls of active or inactive are those of the source. The calls are words filed in the database; no cut-off is given here.

Tests used:
[1] = molecular target: Peroxisome proliferator-activated receptor delta (Homo sapiens) (UniProt Q03181); test: Antagonist activity at PPARdelta co-transfected with GAL4-PPAR fusion protein assessed as inhibition of GW501516-induced response by luciferase reporter gene assay
[2] = molecular target: T1, Peroxisome proliferator-activated receptor delta (Homo sapiens) (UniProt Q03181); test: Agonist activity at PPARdelta receptor expressed in HEK293 cells co-transfected with GAL4 at 1 uM by transactivation assay; type: functional, cell-based
T1 sequence (whole entry): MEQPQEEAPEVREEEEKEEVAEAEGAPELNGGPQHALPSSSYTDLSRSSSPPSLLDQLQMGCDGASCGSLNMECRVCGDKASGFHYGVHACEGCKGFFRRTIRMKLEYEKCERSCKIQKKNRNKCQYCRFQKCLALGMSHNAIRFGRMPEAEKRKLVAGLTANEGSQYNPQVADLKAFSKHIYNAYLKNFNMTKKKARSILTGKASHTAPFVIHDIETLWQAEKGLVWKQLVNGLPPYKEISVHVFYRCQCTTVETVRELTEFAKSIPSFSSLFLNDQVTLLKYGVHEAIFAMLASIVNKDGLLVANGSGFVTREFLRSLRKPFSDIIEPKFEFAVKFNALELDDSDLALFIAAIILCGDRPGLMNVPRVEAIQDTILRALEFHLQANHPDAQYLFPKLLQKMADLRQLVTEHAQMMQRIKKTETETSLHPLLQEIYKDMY

[3] = molecular target: T2, Peroxisome proliferator-activated receptor alpha (Homo sapiens) (UniProt Q07869); test: (§1) Agonist activity at PPARalpha receptor expressed in HEK293 cells co-transfected with GAL4 at 1 uM by transactivation assay; type: functional, cell-based
T2 sequence (whole entry): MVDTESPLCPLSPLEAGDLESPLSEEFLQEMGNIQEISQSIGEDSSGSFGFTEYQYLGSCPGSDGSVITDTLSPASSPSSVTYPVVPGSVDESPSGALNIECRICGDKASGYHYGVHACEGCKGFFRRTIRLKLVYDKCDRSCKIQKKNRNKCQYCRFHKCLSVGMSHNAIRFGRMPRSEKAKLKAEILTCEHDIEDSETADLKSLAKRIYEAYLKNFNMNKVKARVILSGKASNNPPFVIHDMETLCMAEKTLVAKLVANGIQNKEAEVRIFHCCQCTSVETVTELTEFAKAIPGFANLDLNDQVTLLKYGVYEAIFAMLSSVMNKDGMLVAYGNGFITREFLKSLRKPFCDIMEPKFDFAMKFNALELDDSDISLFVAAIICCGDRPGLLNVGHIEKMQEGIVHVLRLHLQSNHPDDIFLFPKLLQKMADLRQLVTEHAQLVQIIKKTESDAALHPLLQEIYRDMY

[4] = molecular target: T3, Peroxisome proliferator-activated receptor gamma (Homo sapiens) (UniProt P37231); test: Agonist activity at PPARgamma receptor expressed in HEK293 cells co-transfected with GAL4 at 10 uM by transactivation assay; type: functional, cell-based
T3 sequence (whole entry): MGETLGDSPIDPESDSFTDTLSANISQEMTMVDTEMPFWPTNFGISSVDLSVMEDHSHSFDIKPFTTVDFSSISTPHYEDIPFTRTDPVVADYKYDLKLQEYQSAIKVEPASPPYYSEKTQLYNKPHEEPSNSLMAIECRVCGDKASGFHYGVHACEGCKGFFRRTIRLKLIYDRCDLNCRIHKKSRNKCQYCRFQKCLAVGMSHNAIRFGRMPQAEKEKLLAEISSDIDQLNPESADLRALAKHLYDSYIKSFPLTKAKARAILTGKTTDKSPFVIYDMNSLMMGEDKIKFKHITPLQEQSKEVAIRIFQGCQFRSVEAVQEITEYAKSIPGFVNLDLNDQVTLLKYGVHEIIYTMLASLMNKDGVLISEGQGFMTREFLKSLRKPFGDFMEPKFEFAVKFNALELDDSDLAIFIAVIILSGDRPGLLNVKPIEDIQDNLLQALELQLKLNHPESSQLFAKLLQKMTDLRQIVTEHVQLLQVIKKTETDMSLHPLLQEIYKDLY

[5] = molecular target: T2, Peroxisome proliferator-activated receptor alpha (Homo sapiens); test: Agonist activity at PPARalpha receptor expressed in HEK293 cells co-transfected with GAL4 up to 10 uM by transactivation assay; type: functional, cell-based
Procedure, shortened: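 HEK293 cells transfected with GAL4-PPAR chimeric receptors (PPARα, δ or γ) in a cell-based transactivation assay. Results given as EC50 and % efficacy relative to a subtype positive control: fenofibric acid for PPARα, GW501516 for PPARδ, ciglitazone for PPARγ.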

[6] = molecular target: T2, Peroxisome proliferator-activated receptor alpha (Homo sapiens); test: Antagonist activity at PPARalpha co-transfected with GAL4-PPAR fusion protein assessed as inhibition of TIPP703-induced response up to 10 uM by luciferase reporter gene assay; type: functional
Procedure, shortened: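 Antagonist mode in the GAL4-PPAR chimera system. Cells were stimulated with the agonist TIPP-703, with or without three added test concentrations. Inhibition of the agonist-elicited reporter signal was assessed for dose dependence.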

[7] = molecular target: T4, Peroxisome proliferator-activated receptor delta (Homo sapiens, UniProt Q03181); test: Antagonist activity at PPARdelta co-transfected with GAL4-PPAR fusion protein assessed as inhibition of GW-501516-induced response by luciferase reporter gene assay; type: functional
T4 sequence (Q03181 whole entry): T1 sequence (whole entry)

[8] = molecular target: T5, Peroxisome proliferator-activated receptor alpha (Homo sapiens, UniProt Q07869); test: as §1; type: functional, cell-based
T5 sequence (Q07869 whole entry): T2 sequence (whole entry)

[9] = molecular target: T3, Peroxisome proliferator-activated receptor gamma (Homo sapiens); test: Antagonist activity at PPARgamma co-transfected with GAL4-PPAR fusion protein assessed as inhibition of TIPP703-induced response up to 10 uM by luciferase reporter gene assay; type: functional
Procedure, shortened: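 Cells expressing GAL4-PPARα or GAL4-PPARγ chimeras were stimulated with the agonist TIPP-703, with or without co-treatment at 0.1, 1 or 10 µM. Antagonism was read as dose-dependent reduction of the induced transactivation signal.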

[10] = molecular target: T4, Peroxisome proliferator-activated receptor delta; test: Agonist activity at PPARdelta receptor expressed in HEK293 cells co-transfected with GAL4 by transactivation assay; type: functional, cell-based
[11] = molecular target: T5, Peroxisome proliferator-activated receptor alpha; test: Agonist activity at PPARalpha receptor expressed in HEK293 cells co-transfected with GAL4 by transactivation assay; type: functional, cell-based
Procedure, shortened: (§2)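 GAL4-PPARα chimeric receptor transfected into HEK293 cells; cell-based transactivation (agonist mode). Output is EC50, plus % efficacy relative to the positive control fenofibric acid for PPARα.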

[12] = molecular target: T6, Peroxisome proliferator-activated receptor gamma (Homo sapiens, UniProt P37231); test: Agonist activity at PPARgamma receptor expressed in HEK293 cells co-transfected with GAL4 by transactivation assay
T6 sequence (P37231 whole entry): T3 sequence (whole entry)

[13] = molecular target: T1, Peroxisome proliferator-activated receptor delta (Homo sapiens); test: Agonist activity at PPARdelta receptor expressed in HEK293 cells co-transfected with GAL4 at 10 uM by transactivation assay; type: functional, cell-based
[14] = molecular target: T2, Peroxisome proliferator-activated receptor alpha (Homo sapiens); test: Agonist activity at PPARalpha receptor expressed in HEK293 cells co-transfected with GAL4 by transactivation assay relative to […]; type: functional, cell-based
Procedure, shortened: as §2

[15] = molecular target: T6, Peroxisome proliferator-activated receptor gamma

Row | Structure (SMILES) | Activity [3] | Activity [4] | Activity [5] | EC50 [10] | EC50 [11] | Efficacy [14] | also measured
1 | CCCCOc1ccc(C[C@H](CC)C(=O)O)cc1CNC(=O)c1ccc(C(F)(F)F)cc1F |  |  |  | 0.00072 µM | 0.24 µM |  | EC50 [12]: 1.4 µM
2 | CCCCOc1ccc(-c2cc(C(=O)O)ccc2C)cc1CNC(=O)c1ccc(C(F)(F)F)cc1F |  |  |  | 0.0049 µM | 0.57 µM | 100% | 
3 | CCCCOc1ccc(-c2ccc(C(=O)O)cc2C)cc1CNC(=O)c1ccc(C(F)(F)F)cc1F | inactive |  |  |  |  |  | IC50 [15]: 0.01 µM
4 | CCCCOc1ccc(-c2ccc(C(=O)O)o2)cc1CNC(=O)c1ccc(C(F)(F)F)cc1F | inactive | inactive | inactive |  |  |  | Activity [1]: inactive; Activity [13]: inactive; Activity [2]: inactive
5 | CCCCOc1ccc(-c2cccc(C(=O)O)c2C)cc1CNC(=O)c1ccc(C(F)(F)F)cc1F |  |  |  | 0.0016 µM | 0.13 µM | 100% | 
6 | CCCCOc1ccc(-c2ccc(C(=O)O)c(C)c2)cc1CNC(=O)c1ccc(C(F)(F)F)cc1F |  |  |  | 0.045 µM | 3 µM | 100% | 
7 | CCCCOc1ccc(-c2ccc(C(=O)O)nc2)cc1CNC(=O)c1ccc(C(F)(F)F)cc1F | inactive |  |  | 0.4 µM |  |  | 

Second part, led by results:

Row | Activity [3] | Activity [4] | Activity [5] | EC50 [10] | EC50 [11] | Efficacy [14] | Structure (SMILES) | also measured
8 | inactive | inactive | inactive |  |  |  | CCCCOc1ccc(-c2ccccc2C(=O)O)cc1CNC(=O)c1ccc(C(F)(F)F)cc1F | Activity [1]: inactive; Activity [2]: inactive
9 |  | inactive | inactive | 0.17 µM |  |  | CCCCOc1ccc(-c2ccc(C(=O)O)cc2)cc1CNC(=O)c1ccc(C(F)(F)F)cc1F | Activity [6]: inactive; IC50 [7]: 0.068 µM; EC50 [8]: Not Active; Activity [9]: inactive
10 | inactive |  |  | 0.053 µM |  |  | CCCCOc1ccc(-c2ccc(C(=O)O)cc2F)cc1CNC(=O)c1ccc(C(F)(F)F)cc1F | 
11 | inactive | inactive | inactive |  |  |  | CCCCOc1ccc(-c2ccc(C(=O)O)cn2)cc1CNC(=O)c1ccc(C(F)(F)F)cc1F | Activity [1]: inactive; Activity [13]: inactive; Activity [2]: inactive
12 |  |  |  | 0.029 µM | 0.79 µM | 100% | CCCCOc1ccc(-c2cccc(C(=O)O)c2)cc1CNC(=O)c1ccc(C(F)(F)F)cc1F | 
13 |  |  |  | 0.014 µM | 0.12 µM | 100% | CCCCOc1ccc(-c2ccc(C)c(C(=O)O)c2)cc1CNC(=O)c1ccc(C(F)(F)F)cc1F | 
